Measured values of several laboratories.
Target: Aurora kinase B (AURKB, Homo sapiens, UniProt Q96GD4)

| SMILES | read-out | mode | technique | concentration | measurement | result |
| --- | --- | --- | --- | --- | --- | --- |
| c1cc(CN2CCOCC2)cc(Nc2ncc(C3CC3)c(NCCc3c[nH]cn3)n2)c1 | enzyme activity | inhibitor | radiometric | 1 µM | remaining activity | 2% |
| CCC(=O)N[C@@H]1CC[C@H](C(=O)N(C)c2ccc(-c3nc4ccccc4o3)cc2)C1 | cell-free assay | – | competition with immobilised ligand | 1 µM | remaining binding | 96% |
| O=C(CSc1nc2nccnc2c(=O)n1CCc1ccccc1)Nc1nccs1 | enzyme activity | inhibitor | – | 10 µM | inhibition | 6% |
| CN(C)CC#Cc1ccc(OCCCc2sc(N3CCc4cccc(C(=O)Nc5nc6ccccc6s5)c4C3)nc2C(=O)O)c(F)c1 | cell-free assay | – | competition with immobilised ligand | 1 µM | remaining binding | 79% |
| O=C(NCCCNc1nc(Nc2cccc(NC(=O)N3CCCC3)c2)ncc1C1CC1)C1CCC1 | enzyme activity | inhibitor | radiometric | 1 µM | remaining activity | 11% |
| CC(=O)c1c(NS(C)(=O)=O)c2cc(-c3ccc(Cl)cc3)c(-c3ccc(Cl)cc3Cl)nc2n(C)c1=O | cell-free assay | – | competition with immobilised ligand | 1 µM | remaining binding | 100% |
| C=CC(=O)Nc1cc(Nc2nccc(Nc3cc(Cl)c(F)cc3C(C)(C)O)n2)c(OC)cc1N1CC[C@@H](N(C)C)C1 | enzyme activity | inhibitor | – | 1 µM | inhibition | 10% |
| Cc1cc(Nc2cc3ncccc3c(N[C@@H]3C[C@H]4CC[C@@H](C3)N4CCC#N)n2)n[nH]1 | enzyme activity | inhibitor | – | 1 µM | inhibition | 80% |
| Cc1nc(N2CC[C@@H](O)C2)ncc1-c1cc(C(F)(F)F)cc2[nH]ncc12 | cell-free assay | – | competition with immobilised ligand | 1 µM | remaining binding | 100% |
| CN1CC(Oc2cnc(C#N)cc2-c2ccn3nc(NC(=O)C4CC4)cc3c2)C1 | enzyme activity | inhibitor | – | 1 µM | inhibition | 1% |
| c1ccc(N2CCN(Cc3nc4ccccc4[nH]3)CC2)nc1 | cell-free assay | – | competition with immobilised ligand | 1 µM | remaining binding | 18% |
| COc1cc2c(Nc3ccc(Br)cc3F)ncnc2cc1OCC1CCN(C)CC1 | cell-free assay | – | – | 0.5 µM | remaining signal | 95.5% |
| Brc1cnc(Nc2cccc(CN3CCOCC3)c2)nc1NCCc1c[nH]cn1 | enzyme activity | inhibitor | radiometric | 1 µM | remaining activity | 1% |
| CC/C(=N\NC(=O)NCc1cccc(O)c1)c1ccc(O)c(C)c1O | enzyme activity | inhibitor | – | 0.1 µM | inhibition | 2.9% |
| CC(=O)C1=C(C)N(c2cccc(C(F)(F)F)c2)C(=O)N[C@@H]1c1ccc(C#N)nc1 | cell-free assay | – | competition with immobilised ligand | 1 µM | remaining binding | 100% |
| O=C1c2ccccc2-c2n[nH]c3cccc1c23 | enzyme activity | inhibitor | – | 0.5 µM | activity vs control | 14.9% |
| COc1cc2nccc(Oc3ccc(NC(=O)c4c5n(n(-c6ccc(F)cc6)c4=O)CCCC5)cc3)c2cc1OC | enzyme activity | inhibitor | – | 0.1 µM | inhibition | 60% |
| CN(C)C1CCN(CC#Cc2nn(C3CCCC3)c3nc(NCc4ccccc4)ncc23)C1 (centres unmarked) | enzyme activity | inhibitor | FRET | 0.1 µM | inhibition | 8% |
| Cc1nn(CC(F)(F)F)cc1Nc1ncc(C2CC2)c(NCCCNC(=O)C2CCC2)n1 | enzyme activity | inhibitor | radiometric | 1 µM | remaining activity | 102% |
| CCN(CC)CCNC(=O)c1c(C)[nH]c(/C=C2\C(=O)Nc3ccc(F)cc32)c1C | cell-free assay | – | – | 0.5 µM | remaining signal | 48.7% |
